In ChEMBL document CHEMBL1129430, “Synthesis and transporter binding properties of 3 beta-(4'-alkyl-, 4'-alkenyl-, and 4'-alkynylphenyl)nortropane-2 beta-carboxylic acid methyl esters: serotonin transporter selective analogs” (J Med Chem, 1996):

Key:
[1] = biological target: Monoamine transporters; serotonin & dopamine (Rattus norvegicus) (UniProt P31652+P23977); test: Selectivity for dopamine and serotonin transporters; assay type: protein assay
[2] = biological target: Monoamine transporters; Norepinephrine & serotonin (Rattus norvegicus) (UniProt P31652+Q9WTR4); test: Selectivity for norepinephrine and serotonin transporters; assay type: protein assay
Summary of the method: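 The NE/5-HT IC50 ratio is derived from IC50 values from two binding assays in rat brain. One is [3H]nisoxetine binding in midbrain (NE transporter). The other is [3H]paroxetine binding in frontal cortex (5-HT transporter).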

[3] = biological target: Norepinephrine transporter (Rattus norvegicus, UniProt Q9WTR4); test: Inhibition of [3H]nisoxetine binding to the norepinephrine transporter in rat midbrain.
Sequence of Norepinephrine transporter (Q9WTR4 whole entry): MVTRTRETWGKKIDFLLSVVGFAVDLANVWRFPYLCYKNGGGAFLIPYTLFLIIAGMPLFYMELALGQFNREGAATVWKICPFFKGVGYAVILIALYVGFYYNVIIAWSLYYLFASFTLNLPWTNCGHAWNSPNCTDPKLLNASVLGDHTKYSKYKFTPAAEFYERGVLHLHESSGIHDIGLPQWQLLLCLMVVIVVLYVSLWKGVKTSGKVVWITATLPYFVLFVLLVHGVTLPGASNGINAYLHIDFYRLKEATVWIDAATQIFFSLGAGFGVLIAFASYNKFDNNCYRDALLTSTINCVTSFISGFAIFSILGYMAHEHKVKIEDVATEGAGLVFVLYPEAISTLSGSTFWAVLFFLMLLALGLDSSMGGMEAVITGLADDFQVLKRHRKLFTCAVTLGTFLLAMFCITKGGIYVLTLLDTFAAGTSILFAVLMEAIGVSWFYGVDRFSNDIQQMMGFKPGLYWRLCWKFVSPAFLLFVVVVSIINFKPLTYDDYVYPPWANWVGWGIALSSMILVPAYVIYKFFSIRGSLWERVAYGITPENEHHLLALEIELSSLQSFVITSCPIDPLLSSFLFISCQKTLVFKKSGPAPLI

[4] = biological target: Sodium-dependent serotonin transporter (Rattus norvegicus, UniProt P31652); test: Inhibition of [3H]paroxetine binding to serotonin transporter in rat frontal cortex; assay type: tissue-based
Sequence of Sodium-dependent serotonin transporter (P31652 whole entry): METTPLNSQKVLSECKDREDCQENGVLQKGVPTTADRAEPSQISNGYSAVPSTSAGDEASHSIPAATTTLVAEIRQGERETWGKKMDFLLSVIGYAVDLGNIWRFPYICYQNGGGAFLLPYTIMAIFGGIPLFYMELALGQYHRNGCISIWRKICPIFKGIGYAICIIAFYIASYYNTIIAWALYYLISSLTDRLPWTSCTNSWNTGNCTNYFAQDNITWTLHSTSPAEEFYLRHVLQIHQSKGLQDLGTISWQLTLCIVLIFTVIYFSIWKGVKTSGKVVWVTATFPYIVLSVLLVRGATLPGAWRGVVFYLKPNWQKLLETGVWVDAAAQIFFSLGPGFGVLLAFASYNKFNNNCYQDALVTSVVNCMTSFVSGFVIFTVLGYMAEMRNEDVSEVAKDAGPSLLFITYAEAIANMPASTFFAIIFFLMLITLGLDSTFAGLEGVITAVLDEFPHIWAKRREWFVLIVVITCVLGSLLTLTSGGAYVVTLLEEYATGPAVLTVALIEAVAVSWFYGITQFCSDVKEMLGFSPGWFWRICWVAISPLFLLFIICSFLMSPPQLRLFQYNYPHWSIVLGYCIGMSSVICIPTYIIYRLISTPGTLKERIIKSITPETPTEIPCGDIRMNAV

[5] = biological target: Sodium-dependent dopamine transporter (Rattus norvegicus, UniProt P23977); test: Inhibition of [3H]WIN-35428 binding to the dopamine transporter in rat striata.
Sequence of Sodium-dependent dopamine transporter (P23977 whole entry): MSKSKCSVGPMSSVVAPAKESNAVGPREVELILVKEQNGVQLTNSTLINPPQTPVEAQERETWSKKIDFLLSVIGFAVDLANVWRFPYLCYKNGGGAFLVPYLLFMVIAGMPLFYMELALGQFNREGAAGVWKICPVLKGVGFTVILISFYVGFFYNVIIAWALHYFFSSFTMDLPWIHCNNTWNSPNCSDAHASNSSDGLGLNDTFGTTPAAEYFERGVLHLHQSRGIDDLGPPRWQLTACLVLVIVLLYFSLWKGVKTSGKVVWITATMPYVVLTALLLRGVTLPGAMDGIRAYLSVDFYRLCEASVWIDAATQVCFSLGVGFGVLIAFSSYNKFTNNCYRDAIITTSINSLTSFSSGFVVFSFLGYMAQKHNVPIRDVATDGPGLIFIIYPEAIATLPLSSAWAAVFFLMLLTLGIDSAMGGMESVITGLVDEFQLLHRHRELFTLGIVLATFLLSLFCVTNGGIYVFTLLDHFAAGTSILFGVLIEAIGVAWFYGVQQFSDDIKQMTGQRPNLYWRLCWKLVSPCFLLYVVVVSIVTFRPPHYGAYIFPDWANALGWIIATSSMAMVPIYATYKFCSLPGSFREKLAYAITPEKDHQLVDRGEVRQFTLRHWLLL

Sequence of Monoamine transporters; serotonin & dopamine (Rattus norvegicus) (P23977 whole entry, looked up): as the sequence (P23977 whole entry) above
Sequence of Monoamine transporters; serotonin & dopamine (Rattus norvegicus) (P31652 whole entry, looked up): as the sequence (P31652 whole entry) above

Row | Compound | Ratio [1] | Ratio [2] | IC50 [3] [nM] | IC50 [4] [nM] | IC50 [5] [nM]
1 | COC(=O)C1C(c2ccc(C(C)C)cc2)CC2CCC1N2C (stereo not given) | 3.1 | 392 | 75000 | 191 | 597
2 | C=CCc1ccc(C2CC3CCC(N3)C2C(=O)OC)cc1 (stereo not given) | 9.1 | 15 | 89.7 | 6.2 | 56.5
3 | C/C=C\c1ccc(C2CC3CCC(C2C(=O)OC)N3C)cc1 (stereo not given) | 2.1 | 395 | 2800 | 7.09 | 15
4 | C=C(C)c1ccc(C2CC3CCC(N3)C2C(=O)OC)cc1 (stereo not given) | 38 | 240 | 144 | 0.6 | 23
5 | C=CCc1ccc(C2CC3CCC(C2C(=O)OC)N3C)cc1 (stereo not given) | 1.16 | 87 | 2480 | 28.4 | 32.8
6 | CCCc1ccc(C2CC3CCC(N3)C2C(=O)OC)cc1 (stereo not given) | 8.2 | 21 | 532 | 26 | 212
7 | C/C=C/c1ccc(C2CC3CCC(N3)C2C(=O)OC)cc1 (trans isomer) | 22 | 42 | 54 | 1.3 | 28.6
8 | COC(=O)[C@@H]1C2CCC(C[C@@H]1OC(=O)c1ccccc1)N2 (stereo not given in full) | 1.6 | 1.1 | 139 | 127 | 206
9 | COC(=O)C1C2CCC(CC1c1ccc(C(C)C)cc1)N2 (stereo not given) |  | 21 |  |  | 320
10 | CCc1ccc(C2CC3CCC(C2C(=O)OC)N3C)cc1 (stereo not given) | 1.9 | 142 | 4030 |  | 55
11 | C/C=C\c1ccc(C2CC3CCC(N3)C2C(=O)OC)cc1 (cis isomer) | 28 | 128 | 147 | 1.15 | 31.6
12 | C#Cc1ccc(C2CC3CCC(N3)C2C(=O)OC)cc1 (stereo not given) | 0.78 | 13.7 | 21.8 | 1.59 | 1.24
13 | C=Cc1ccc(C2CC3CCC(N3)C2C(=O)OC)cc1 (stereo not given) | 0.77 | 6.6 | 14.9 |  | 1.73
14 | CC#Cc1ccc(C2CC3CCC(C2C(=O)OC)N3C)cc1 (stereo not given) | 0.15 | 52 | 820 |  | 2.37
15 | CCc1ccc(C2CC3CCC(N3)C2C(=O)OC)cc1 (stereo not given) | 6.1 | 15 | 122 |  | 49.9
16 | C#Cc1ccc(C2CC3CCC(C2C(=O)OC)N3C)cc1 (stereo not given) | 0.27 | 19 | 83.2 | 4.4 | 1.2
17 | C=C(C)c1ccc(C2CC3CCC(C2C(=O)OC)N3C)cc1 (stereo not given) | 4.6 | 425 | 1330 |  | 14.1
18 | CCCc1ccc(C2CC3CCC(C2C(=O)OC)N3C)cc1 (stereo not given) | 0.97 | 56 | 3920 |  | 68.5
19 | C/C=C/c1ccc(C2CC3CCC(C2C(=O)OC)N3C)cc1 (stereo not given) | 0.46 | 140 | 1590 |  | 5.29
20 | C=Cc1ccc(C2CC3CCC(C2C(=O)OC)N3C)cc1 (stereo not given) | 0.13 | 8.2 | 78 | 9.5 | 1.24
21 | CC#Cc1ccc(C2CC3CCC(N3)C2C(=O)OC)cc1 (stereo not given) | 1.93 | 37 | 116 | 3.16 | 6.11
